Measurements reported in ChEMBL document CHEMBL1156630, “Investigations on the 4-quinolone-3-carboxylic acid motif. 2. Synthesis and structure-activity relationship of potent and selective cannabinoid-2 receptor agonists endowed with analgesic activity in vivo” (J Med Chem, 2008).
The source made the active and inactive calls. No cut-off for these calls is given here.

What was measured:
[1] = target: Cannabinoid receptor 2 (Homo sapiens, UniProt P34972); assay: Displacement of [3H]CP-55940 from human CB2 receptor expressed in HEK293 cells; format: cell-based
Sequence of Cannabinoid receptor 2 (P34972 whole entry): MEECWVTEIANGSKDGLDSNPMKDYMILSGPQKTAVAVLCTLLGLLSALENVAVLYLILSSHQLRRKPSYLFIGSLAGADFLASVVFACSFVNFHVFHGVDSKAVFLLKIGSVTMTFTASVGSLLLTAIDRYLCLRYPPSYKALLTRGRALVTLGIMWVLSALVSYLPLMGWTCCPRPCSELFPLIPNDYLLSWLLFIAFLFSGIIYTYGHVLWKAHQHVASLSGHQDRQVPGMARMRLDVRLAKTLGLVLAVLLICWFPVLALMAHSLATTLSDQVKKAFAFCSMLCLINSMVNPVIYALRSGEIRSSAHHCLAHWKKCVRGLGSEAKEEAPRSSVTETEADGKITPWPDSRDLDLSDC

[2] = species: Homo sapiens; assay: Selectivity for human CB2 receptor over human CB1 receptor
Outline: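 Ratio Ki(CB1)/Ki(CB2) from radioligand displacement on HEK-cell membranes expressing human CB1 or CB2. Ki derived from IC50 via Cheng-Prusoff. Final DMSO below 0.1%.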

[3] = target: Cannabinoid receptor 1 (Homo sapiens, UniProt P21554); assay: biochemical; format: cell-based, HEK293
Sequence of Cannabinoid receptor 1 (P21554 whole entry): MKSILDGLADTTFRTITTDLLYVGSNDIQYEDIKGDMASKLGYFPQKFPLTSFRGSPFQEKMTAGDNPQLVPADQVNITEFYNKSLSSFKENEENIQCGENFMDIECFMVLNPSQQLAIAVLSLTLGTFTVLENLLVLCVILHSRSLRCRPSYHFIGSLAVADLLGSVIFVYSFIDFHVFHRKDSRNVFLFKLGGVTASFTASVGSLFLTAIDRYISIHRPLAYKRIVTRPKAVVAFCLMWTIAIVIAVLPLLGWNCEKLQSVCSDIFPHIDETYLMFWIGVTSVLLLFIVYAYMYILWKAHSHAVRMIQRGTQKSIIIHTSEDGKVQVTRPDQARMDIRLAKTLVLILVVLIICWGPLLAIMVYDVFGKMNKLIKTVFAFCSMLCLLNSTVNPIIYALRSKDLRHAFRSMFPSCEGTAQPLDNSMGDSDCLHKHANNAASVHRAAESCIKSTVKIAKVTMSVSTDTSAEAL

[4] = test system: Mus musculus; assay: Analgesic activity in mouse assessed as inhibition of formalin-induced nociceptive response at 3 mg/kg, ip; format: functional, organism-based; parameters: dose 3 mg/kg
Outline: (§1)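 Mice, 8-10 per group, randomly assigned; 1.25% formalin into dorsal hind paw. Drug given ip in 10% DMSO/0.9% NaCl 15 min before formalin; AM630 3 mg/kg ip given 5 min before compound. Licking, lifting, flinching, shaking and favoring timed in 5-min bins over 60 min; second phase 15-60 min. Two-way ANOVA with Bonferroni.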

[5] = test system: Mus musculus; assay: Analgesic activity in mouse assessed as inhibition of formalin-induced nociceptive response at 3 mg/kg, ip in presence of AM630; format: functional, organism-based; parameters: dose 3 mg/kg; outline: as §1

Compound	Ki [1] [nM]	Ratio Ki [2]	Ki [3] [nM]	Activity [4]	Activity [5]
CCCCCn1cc(C(=O)NC23CC4CC(CC(C4)C2)C3)c(=O)c2cc(/C=C/c3ccc(OC)cc3)ccc21	55.9	47	2630		
C=CCCn1cc(C(=O)NC23CC4CC(CC(C4)C2)C3)c(=O)c2cc(Br)ccc21	23.8	113	2680		
CCCCCn1cc(C(=O)NC23CC4CC(CC(C4)C2)C3)c(=O)c2ccc(F)cc21	0.8	38.1	30.5		
CCCCCn1cc(C(=O)NC23CC4CC(CC(C4)C2)C3)c(=O)c2ccc([S+]([O-])c3ccccc3)cc21 (stereo unspecified)	3.5	8	28		
CCCCCn1cc(C(=O)NC23CC4CC(CC(C4)C2)C3)c(=O)c2c(OC)ccc(OC)c21	52.6	39.9	2100		
C=CCn1cc(C(=O)NC23CC4CC(CC(C4)C2)C3)c(=O)c2c(OC)ccc(OC)c21	9.2	> 1090	> 10000		
C=CCCCn1cc(C(=O)NC23CC4CC(CC(C4)C2)C3)c(=O)c2cc(Br)ccc21	9.4	74.4	696		
CCCCCn1cc(C(=O)N[C@H](C)c2ccccc2)c(=O)c2ccc(F)cc21	10.7	1.3	14.3		
CCCCCn1cc(C(=O)NC23CC4CC(CC(C4)C2)C3)c(=O)c2ccc(Sc3ccccc3)cc21	1.6	3.3	5.3		
CCCCCn1cc(C(=O)N[C@H](C)c2ccccc2)c(=O)c2ccc(N3CCCC3)cc21	17.1	9.4	160		
CCCCCn1cc(C(=O)NC23CC4CC(CC(C4)C2)C3)c(=O)c2cc(C(F)(F)F)ccc21	11.6	217	2520		
CCCCCn1cc(C(=O)NC23CC4CC(CC(C4)C2)C3)c(=O)c2cc(Sc3ccccc3)ccc21	3.4	189	640		
CCCCCn1cc(C(=O)N[C@H](C)c2ccccc2)c(=O)c2ccc(OCC)cc21	24.2	1.2	29.7		
CCCCCn1cc(C(=O)NC23CC4CC(CC(C4)C2)C3)c(=O)c2cc(F)c(-n3cccc3)cc21	3.6	38.8	140		
CCCCCn1cc(C(=O)NC23CC4CC(CC(C4)C2)C3)c(=O)c2cc(C(C)C)ccc21				Active	inactive
CCCCCn1cc(C(=O)NC23CC4CC(CC(C4)C2)C3)c(=O)c2cc(Oc3ccc(F)c(Cl)c3)ccc21	16.1	46	739		
CCCCCn1cc(C(=O)NC23CC4CC(CC(C4)C2)C3)c(=O)c2ccc(S(=O)(=O)c3ccccc3)cc21	0.9		6.1		
CCCCCn1cc(C(=O)NC23CC4CC(CC(C4)C2)C3)c(=O)c2ccc(Cl)c(C)c21	25.5	> 393	> 10000		
CCCCCn1cc(C(=O)NC23CC4CC(CC(C4)C2)C3)c(=O)c2cc(-c3ccccc3)ccc21	3.8	> 2670	> 10000		
CCCCCn1cc(C(=O)NC23CC4CC(CC(C4)C2)C3)c(=O)c2cc(Br)ccc21	14.3	69.4	996		
CCCCCn1cc(C(=O)NC23CC4CC(CC(C4)C2)C3)c(=O)c2ccccc21	4.7	9	42.1		
